Tests used:
Assay type in all cases: functional
[1] = system: HL-60; assay: Antiproliferative activity against human HL60 cell line at 10 umol/L by MTT method
Procedure, shortened: (§1)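 P-388 and HL-60 cells were tested in vitro by MTT assay over five tenfold concentrations from 10^-4 to 10^-8 mol/L. Each value is the percent inhibition ratio of cancer cell growth at that concentration.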

[2] = system: HL-60; assay: Antiproliferative activity against human HL60 cell line at 1 umol/L by MTT method; procedure, shortened: as §1
[3] = system: HL-60; assay: Antiproliferative activity against human HL60 cell line at 0.1 umol/L by MTT method; procedure, shortened: as §1
[4] = system: HL-60; assay: Antiproliferative activity against human HL60 cell line at 0.01 umol/L by MTT method; procedure, shortened: as §1
[5] = system: Bel-7402; assay: Antiproliferative activity against human BEL-7402 cell line at 100 umol/L by SRB method
Procedure, shortened: (§2)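 Growth inhibition of A-549 and BEL-7402 cells was measured in vitro by sulforhodamine B (SRB) staining. Compounds were tested across five tenfold concentrations from 10^-4 to 10^-8 mol/L, and each value is reported as the percent inhibition ratio of cell growth at that concentration.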

[6] = system: Bel-7402; assay: Antiproliferative activity against human BEL-7402 cell line at 10 umol/L by SRB method; procedure, shortened: as §2
[7] = system: Bel-7402; assay: Antiproliferative activity against human BEL-7402 cell line at 1 umol/L by SRB method; procedure, shortened: as §2
[8] = system: Bel-7402; assay: Antiproliferative activity against human BEL-7402 cell line at 0.1 umol/L by SRB method; procedure, shortened: as §2
[9] = system: Bel-7402; assay: Antiproliferative activity against human BEL-7402 cell line at 0.01 umol/L by SRB method; procedure, shortened: as §2
[10] = system: HL-60; assay: Antiproliferative activity against human HL60 cell line at 100 umol/L by MTT method; procedure, shortened: as §1
[11] = system: A549; assay: Antiproliferative activity against human A549 cell line at 100 umol/L by SRB method; procedure, shortened: as §2
[12] = system: A549; assay: Antiproliferative activity against human A549 cell line at 10 umol/L by SRB method; procedure, shortened: as §2
[13] = system: A549; assay: Antiproliferative activity against human A549 cell line at 1 umol/L by SRB method; procedure, shortened: as §2
[14] = system: A549; assay: Antiproliferative activity against human A549 cell line at 0.1 umol/L by SRB method; procedure, shortened: as §2
[15] = system: A549; assay: Antiproliferative activity against human A549 cell line at 0.01 umol/L by SRB method; procedure, shortened: as §2
[16] = system: P388; assay: Antiproliferative activity against mouse P388 cell line at 100 umol/L by MTT method; procedure, shortened: as §1
[17] = system: P388; assay: Antiproliferative activity against mouse P388 cell line at 10 umol/L by MTT method; procedure, shortened: as §1
[18] = system: P388; assay: Antiproliferative activity against mouse P388 cell line at 1 umol/L by MTT method; procedure, shortened: as §1
[19] = system: P388; assay: Antiproliferative activity against mouse P388 cell line at 0.1 umol/L by MTT method; procedure, shortened: as §1
[20] = system: P388; assay: Antiproliferative activity against mouse P388 cell line at 0.01 umol/L by MTT method; procedure, shortened: as §1

Compound | Activity [1] | Activity [2] | Activity [3] | Activity [4] | Activity [5] | Activity [6] | Activity [7] | Activity [8] | Activity [9] | Activity [10] | Activity [11] | Activity [12] | Activity [13] | Activity [14] | Activity [15] | Activity [16] | Activity [17] | Activity [18] | Activity [19] | Activity [20]
c1ccc(C2=NNC(c3ccccc3)=NN2)cc1 | 16.1% | 2.9% | 2.6% | 17.2% | 54% | 14.3% | 0% | 0% | 0% | 82.1% | 55.8% | 67.2% | 5.4% | 10.2% | 0% | 87.6% | 69% | 0% | 0% | 0%
Clc1ccc(Cc2nnc(Cc3ccc(Cl)cc3)nn2)cc1 | 22.3% | 13.5% | 21.1% | 7.6% | 61.2% | 0% | 0% | 0% | 6% | 85.4% | 58.4% | 29.1% | 9.3% | 8.9% | 0% | 65.8% | 57.1% | 13.1% | 1.1% | 8.7%
Cc1cccnc1-c1nnc(-c2ncccc2C)nn1 | 96.6% | 7% | 9.1% | 4.2% | 93% | 23.8% | 0% | 0% | 2.8% | 94.3% | 93.5% | 9.8% | 0% | 0% | 0% | 34.9% | 0% | 0% | 0% | 0%
c1ccc(-c2nnc(-c3ccccc3)nn2)cc1 | 16.4% | 13.9% | 13.9% | 0% | 41.7% | 7.4% | 0% | 0% | 0% | 35.1% | 60.4% | 9.5% | 20.3% | 27.1% | 29.7% | 15.5% | 0% | 0% | 0% | 0%
FC(F)(F)c1ccc(-c2nnc(-c3ccc(C(F)(F)F)cc3)nn2)cc1 | 7% | 5.8% | 1.4% | 0% | 21.3% | 12.6% | 0% | 0% | 0% | 43.7% | 51.5% | 44.4% | 33% | 19.5% | 9.7% | 40.2% | 2.5% | 0% | 0% | 0%
Oc1ccc(Cl)cc1C1=NN=C(c2cc(Cl)ccc2O)NN1 | – | – | – | – | – | – | – | – | – | – | 65.3% | 80.3% | 0% | 0% | 0% | 89% | 0% | 0% | 0% | 0%
Clc1ccc(C2=NN=C(c3ccc(Cl)cc3)NN2)cc1 | – | – | – | – | – | – | – | – | – | – | 73.4% | 2% | 4.7% | 0% | 7.1% | 65.9% | 51% | 36% | 19.4% | 4.9%
Cc1cccnc1C1=NN=C(c2ncccc2C)NN1 | 13.6% | 2.9% | 2.6% | 17.2% | 94.9% | 8.3% | 0% | 0% | 0% | 96.3% | 2.6% | 3.6% | 0% | 0% | 0% | 0% | 0% | 0% | 0% | 0%
Clc1ccc(-c2nnc(-c3ccc(Cl)cc3)nn2)cc1 | 12.2% | 0% | 4% | 0% | 27.4% | 0.1% | 0% | 0% | 3.4% | 66.7% | 52.3% | 35.1% | 29% | 19.4% | 16.1% | 0% | 0% | 0% | 0% | 0%
Clc1ccc(CC2=NNC(Cc3ccc(Cl)cc3)=NN2)cc1 | – | – | – | – | – | – | – | – | – | – | 64.5% | 17.8% | 3% | 10.1% | 7.8% | 48.8% | 15.5% | 4.4% | 2.9% | 0%
FC(F)(F)c1ccc(C2=NN=C(c3ccc(C(F)(F)F)cc3)NN2)cc1 | – | – | – | – | – | – | – | – | – | – | 70.3% | 22% | 0% | 0% | 0% | 47.7% | 36.9% | 15.2% | 13.8% | 9.1%
Oc1ccc(Cl)cc1-c1nnc(-c2cc(Cl)ccc2O)nn1 | – | – | – | – | – | – | – | – | – | – | 7.6% | 62.3% | 16.4% | 0% | 0% | 92.5% | 90.7% | 91.2% | 88% | 82.8%
Clc1ccccc1-c1nnc(-c2ccccc2Cl)nn1 [CLOFENTEZINE] | – | – | – | – | – | – | – | – | – | – | 8.2% | 2.8% | 5.6% | 14.6% | 12.6% | 0% | 0% | 0% | 0% | 0%

Reference: ChEMBL document CHEMBL1138913, “Synthesis, structure analysis, and antitumor activity of 3,6-disubstituted-1,4-dihydro-1,2,4,5-tetrazine derivatives” (2006)
